Test results from the M2OR odorant receptor database.

Columns and labels:
Conditions in all cases: stereoisomer not certain
OR52I1 (Homo sapiens) = target: T1, OR52I1 (Homo sapiens) (UniProt Q8NGK6)
T1 sequence (whole entry): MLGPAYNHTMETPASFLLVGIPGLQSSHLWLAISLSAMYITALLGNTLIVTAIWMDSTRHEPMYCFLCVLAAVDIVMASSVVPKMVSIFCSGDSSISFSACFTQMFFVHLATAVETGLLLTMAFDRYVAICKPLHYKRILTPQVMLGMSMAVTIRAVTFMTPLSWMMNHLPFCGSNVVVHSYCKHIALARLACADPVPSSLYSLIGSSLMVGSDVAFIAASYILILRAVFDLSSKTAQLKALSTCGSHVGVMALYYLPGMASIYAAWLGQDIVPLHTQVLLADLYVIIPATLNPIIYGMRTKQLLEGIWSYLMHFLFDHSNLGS
Procedure, shortened: (§1)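 Assay methods differ from source to source, frequently being transient luciferase assays in mammalian cell lines. For each receptor–molecule pair, the label responsive (active) applies when the original authors judged the measured signal statistically different from baseline, and non-responsive (inactive) applies otherwise.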

OR52I2 (Homo sapiens) = target: T2, OR52I2 (Homo sapiens) (UniProt Q8NH67)
T2 sequence (whole entry): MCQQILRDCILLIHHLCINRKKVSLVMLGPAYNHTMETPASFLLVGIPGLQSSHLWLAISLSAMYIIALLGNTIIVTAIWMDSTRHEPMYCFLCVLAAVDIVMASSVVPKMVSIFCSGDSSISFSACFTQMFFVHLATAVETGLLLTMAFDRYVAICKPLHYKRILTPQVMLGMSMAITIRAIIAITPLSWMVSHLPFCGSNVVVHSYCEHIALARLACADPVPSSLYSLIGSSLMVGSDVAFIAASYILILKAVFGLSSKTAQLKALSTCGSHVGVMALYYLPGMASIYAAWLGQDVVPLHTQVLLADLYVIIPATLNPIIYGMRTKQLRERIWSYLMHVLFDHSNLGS
Procedure, shortened: as §1

OR52J3 (Homo sapiens) = OR52J3 (Homo sapiens) (UniProt Q8NH60)
Chain of OR52J3 (Homo sapiens) (Q8NH60 whole entry): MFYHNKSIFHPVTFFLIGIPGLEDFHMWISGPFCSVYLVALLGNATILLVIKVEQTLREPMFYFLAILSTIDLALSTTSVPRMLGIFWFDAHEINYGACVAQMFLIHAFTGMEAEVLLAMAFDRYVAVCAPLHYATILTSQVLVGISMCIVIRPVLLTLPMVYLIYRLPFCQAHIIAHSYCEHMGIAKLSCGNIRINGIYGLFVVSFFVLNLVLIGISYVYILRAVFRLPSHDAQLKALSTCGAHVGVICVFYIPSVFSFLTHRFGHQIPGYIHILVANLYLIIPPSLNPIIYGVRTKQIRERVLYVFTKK
Procedure, shortened: as §1

OR52K1 (Homo sapiens) = target: T3, OR52K1 (Homo sapiens) (UniProt Q8NGK4)
T3 sequence (whole entry): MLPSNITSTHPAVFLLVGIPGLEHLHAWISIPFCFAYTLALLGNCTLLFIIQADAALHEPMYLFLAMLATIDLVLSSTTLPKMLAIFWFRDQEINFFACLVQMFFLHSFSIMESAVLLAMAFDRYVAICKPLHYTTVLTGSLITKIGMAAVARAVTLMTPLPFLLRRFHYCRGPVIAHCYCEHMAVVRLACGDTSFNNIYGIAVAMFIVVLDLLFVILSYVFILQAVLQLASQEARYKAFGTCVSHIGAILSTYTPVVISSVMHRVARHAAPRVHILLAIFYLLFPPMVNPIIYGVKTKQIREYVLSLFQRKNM
Procedure, shortened: as §1

OR52K2 (Homo sapiens) = target: T4, OR52K2 (Homo sapiens) (UniProt Q8NGK3)
T4 sequence (whole entry): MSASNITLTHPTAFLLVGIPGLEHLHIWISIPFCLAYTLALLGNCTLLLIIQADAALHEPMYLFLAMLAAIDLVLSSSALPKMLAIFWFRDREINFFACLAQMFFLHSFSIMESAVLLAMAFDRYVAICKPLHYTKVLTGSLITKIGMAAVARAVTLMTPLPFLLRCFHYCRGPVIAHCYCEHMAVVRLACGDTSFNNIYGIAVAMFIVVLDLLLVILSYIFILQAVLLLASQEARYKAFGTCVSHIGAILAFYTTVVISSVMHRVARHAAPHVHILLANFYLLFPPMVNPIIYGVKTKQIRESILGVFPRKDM
Procedure, shortened: as §1

OR52L1 (Homo sapiens) = target: T5, OR52L1 (Homo sapiens) (UniProt Q8NGH7)
T5 sequence (whole entry): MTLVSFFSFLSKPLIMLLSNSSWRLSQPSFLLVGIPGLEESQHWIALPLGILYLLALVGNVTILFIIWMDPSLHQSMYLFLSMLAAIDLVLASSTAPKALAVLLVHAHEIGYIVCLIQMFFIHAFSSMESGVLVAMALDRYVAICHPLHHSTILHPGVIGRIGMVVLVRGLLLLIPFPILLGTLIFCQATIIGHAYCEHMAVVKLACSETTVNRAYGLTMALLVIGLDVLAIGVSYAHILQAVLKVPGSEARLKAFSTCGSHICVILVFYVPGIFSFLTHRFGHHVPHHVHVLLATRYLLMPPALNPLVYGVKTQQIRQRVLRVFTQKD
Procedure, shortened: as §1

OR52M1 (Homo sapiens) = target: T6, OR52M1 (Homo sapiens) (UniProt Q8NGK5)
T6 sequence (whole entry): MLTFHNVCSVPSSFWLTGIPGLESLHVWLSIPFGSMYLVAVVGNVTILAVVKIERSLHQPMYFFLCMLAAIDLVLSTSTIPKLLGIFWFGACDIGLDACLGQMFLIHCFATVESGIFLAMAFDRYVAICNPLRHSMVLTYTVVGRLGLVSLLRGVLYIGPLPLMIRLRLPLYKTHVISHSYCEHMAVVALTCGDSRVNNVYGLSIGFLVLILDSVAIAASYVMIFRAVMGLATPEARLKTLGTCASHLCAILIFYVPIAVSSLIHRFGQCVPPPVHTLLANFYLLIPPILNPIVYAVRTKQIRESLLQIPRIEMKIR
Procedure, shortened: as §1

OR52N1 (Homo sapiens) = target: T7, OR52N1 (Homo sapiens) (UniProt Q8NH53)
T7 sequence (whole entry): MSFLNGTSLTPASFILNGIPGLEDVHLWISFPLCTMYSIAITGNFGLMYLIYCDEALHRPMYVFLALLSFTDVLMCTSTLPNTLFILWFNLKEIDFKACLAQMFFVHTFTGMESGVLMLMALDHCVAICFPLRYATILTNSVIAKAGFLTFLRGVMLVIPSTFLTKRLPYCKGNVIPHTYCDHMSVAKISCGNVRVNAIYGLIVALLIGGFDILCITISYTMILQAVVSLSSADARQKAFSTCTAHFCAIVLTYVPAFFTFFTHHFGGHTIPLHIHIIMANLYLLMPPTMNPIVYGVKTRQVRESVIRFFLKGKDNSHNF
Procedure, shortened: as §1

OR52N2 (Homo sapiens) = target: T8, OR52N2 (Homo sapiens) (UniProt Q8NGI0)
T8 sequence (whole entry): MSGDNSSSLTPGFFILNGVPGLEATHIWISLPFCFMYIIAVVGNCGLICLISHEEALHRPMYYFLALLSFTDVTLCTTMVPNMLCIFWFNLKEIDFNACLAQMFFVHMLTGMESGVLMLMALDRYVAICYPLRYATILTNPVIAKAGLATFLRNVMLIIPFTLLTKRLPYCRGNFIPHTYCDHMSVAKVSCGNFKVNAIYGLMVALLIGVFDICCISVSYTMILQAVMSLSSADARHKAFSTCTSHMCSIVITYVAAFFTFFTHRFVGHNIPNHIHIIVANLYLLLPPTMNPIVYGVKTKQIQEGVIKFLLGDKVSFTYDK
Procedure, shortened: as §1

OR52N4 (Homo sapiens) = target: T9, OR52N4 (Homo sapiens) (UniProt Q8NGI2)
T9 sequence (whole entry): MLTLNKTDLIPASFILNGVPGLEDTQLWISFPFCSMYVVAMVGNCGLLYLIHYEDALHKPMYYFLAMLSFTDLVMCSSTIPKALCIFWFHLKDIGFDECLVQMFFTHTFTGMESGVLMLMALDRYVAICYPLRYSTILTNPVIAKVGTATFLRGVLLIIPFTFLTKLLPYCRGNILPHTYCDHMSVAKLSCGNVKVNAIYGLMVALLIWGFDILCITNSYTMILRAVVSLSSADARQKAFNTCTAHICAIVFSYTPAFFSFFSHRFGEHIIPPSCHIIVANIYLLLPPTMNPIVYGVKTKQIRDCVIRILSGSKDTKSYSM
Procedure, shortened: as §1

OR52N5 (Homo sapiens) = target: T10, OR52N5 (Homo sapiens) (UniProt Q8NH56)
T10 sequence (whole entry): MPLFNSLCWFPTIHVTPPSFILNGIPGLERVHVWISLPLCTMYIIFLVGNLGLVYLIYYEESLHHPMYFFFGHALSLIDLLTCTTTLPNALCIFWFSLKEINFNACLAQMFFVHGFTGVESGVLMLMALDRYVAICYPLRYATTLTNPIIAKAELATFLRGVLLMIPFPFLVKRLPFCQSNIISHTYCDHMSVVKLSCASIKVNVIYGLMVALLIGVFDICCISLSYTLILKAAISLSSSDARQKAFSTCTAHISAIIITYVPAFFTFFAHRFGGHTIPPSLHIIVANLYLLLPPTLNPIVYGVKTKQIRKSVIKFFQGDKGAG
Procedure, shortened: as §1

OR52R1 (Homo sapiens) = target: T11, OR52R1 (Homo sapiens) (UniProt Q8NGF1)
T11 sequence (whole entry): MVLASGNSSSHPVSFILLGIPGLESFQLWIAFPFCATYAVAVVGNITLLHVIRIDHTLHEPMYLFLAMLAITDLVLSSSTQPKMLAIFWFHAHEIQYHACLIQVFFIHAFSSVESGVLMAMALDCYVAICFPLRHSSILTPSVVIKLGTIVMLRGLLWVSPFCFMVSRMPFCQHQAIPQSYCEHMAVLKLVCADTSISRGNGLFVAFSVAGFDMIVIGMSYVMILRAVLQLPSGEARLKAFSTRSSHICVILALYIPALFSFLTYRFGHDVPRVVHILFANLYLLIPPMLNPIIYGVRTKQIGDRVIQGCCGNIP
Procedure, shortened: as §1

OR52W1 (Homo sapiens) = target: T12, OR52W1 (Homo sapiens) (UniProt Q6IF63)
T12 sequence (whole entry): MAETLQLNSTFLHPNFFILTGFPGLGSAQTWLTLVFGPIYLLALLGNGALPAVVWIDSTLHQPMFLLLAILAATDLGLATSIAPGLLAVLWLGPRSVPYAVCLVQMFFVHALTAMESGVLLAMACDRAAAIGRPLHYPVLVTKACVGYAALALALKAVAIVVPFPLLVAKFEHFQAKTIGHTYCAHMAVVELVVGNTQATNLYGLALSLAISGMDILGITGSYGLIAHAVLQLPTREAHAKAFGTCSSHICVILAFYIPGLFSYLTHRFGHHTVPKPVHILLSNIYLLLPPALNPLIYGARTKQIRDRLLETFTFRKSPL
Procedure, shortened: as §1

OR56A1 (Homo sapiens) = target: T13, OR56A1 (Homo sapiens) (UniProt Q8NGH5)
T13 sequence (whole entry): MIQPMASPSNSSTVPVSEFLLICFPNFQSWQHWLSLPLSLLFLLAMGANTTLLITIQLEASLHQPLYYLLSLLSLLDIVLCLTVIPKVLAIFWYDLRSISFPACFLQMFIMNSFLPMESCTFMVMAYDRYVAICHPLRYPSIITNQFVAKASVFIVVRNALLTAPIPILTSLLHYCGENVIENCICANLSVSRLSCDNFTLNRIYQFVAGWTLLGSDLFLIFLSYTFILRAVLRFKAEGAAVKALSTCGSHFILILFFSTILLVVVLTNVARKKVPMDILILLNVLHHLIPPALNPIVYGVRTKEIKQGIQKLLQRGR
Procedure, shortened: as §1

OR56A3 (Homo sapiens) = target: T14, OR56A3 (Homo sapiens) (UniProt Q8NH54)
T14 sequence (whole entry): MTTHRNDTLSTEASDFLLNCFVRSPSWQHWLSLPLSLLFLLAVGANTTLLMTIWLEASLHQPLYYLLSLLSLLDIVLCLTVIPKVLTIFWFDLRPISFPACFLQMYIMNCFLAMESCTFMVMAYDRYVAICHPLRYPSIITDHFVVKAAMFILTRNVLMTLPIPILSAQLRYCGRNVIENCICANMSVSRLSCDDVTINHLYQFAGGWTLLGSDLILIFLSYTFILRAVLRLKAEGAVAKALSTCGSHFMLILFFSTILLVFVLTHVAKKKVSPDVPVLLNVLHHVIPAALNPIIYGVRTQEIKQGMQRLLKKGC
Procedure, shortened: as §1

OR56A5 (Homo sapiens) = target: T15, OR56A5 (Homo sapiens) (UniProt P0C7T3)
T15 sequence (whole entry): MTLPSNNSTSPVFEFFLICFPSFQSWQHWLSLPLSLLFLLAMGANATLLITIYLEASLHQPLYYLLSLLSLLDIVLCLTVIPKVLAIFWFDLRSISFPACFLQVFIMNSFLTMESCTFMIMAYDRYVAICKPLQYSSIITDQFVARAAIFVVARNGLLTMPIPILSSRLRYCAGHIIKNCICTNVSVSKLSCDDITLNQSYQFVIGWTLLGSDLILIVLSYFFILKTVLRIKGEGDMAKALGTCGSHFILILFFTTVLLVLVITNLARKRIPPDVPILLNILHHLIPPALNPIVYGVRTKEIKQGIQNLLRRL
Procedure, shortened: as §1

OR56B1 (Homo sapiens) = target: T16, OR56B1 (Homo sapiens) (UniProt Q8NGI3)
T16 sequence (whole entry): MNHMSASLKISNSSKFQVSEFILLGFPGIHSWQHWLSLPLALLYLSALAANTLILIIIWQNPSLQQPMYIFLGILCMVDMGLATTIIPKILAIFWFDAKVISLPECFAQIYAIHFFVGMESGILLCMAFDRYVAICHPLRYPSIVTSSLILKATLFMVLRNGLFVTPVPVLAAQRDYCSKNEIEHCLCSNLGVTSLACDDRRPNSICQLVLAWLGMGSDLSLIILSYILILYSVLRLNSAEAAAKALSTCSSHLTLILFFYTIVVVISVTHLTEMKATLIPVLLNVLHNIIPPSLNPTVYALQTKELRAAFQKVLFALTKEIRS
Procedure, shortened: as §1

Measured: odorant receptor agonist call

CCCC(S)CCOC(C)=O (stereo not drawn)
inactive: all assays above

CC1=C(O)C(=O)OC1C (stereo not drawn)
inactive: all assays above

CC1=NC(C)C(C)S1 (stereo not drawn)
inactive: all assays above

CCC1OC(=O)C(O)=C1C (stereo not drawn)
inactive: all assays above
